Reference: ChEMBL document CHEMBL4011643, “Triaryl Benzimidazoles as a New Class of Antibacterial Agents against Resistant Pathogenic Microorganisms” (J Med Chem, 2017)
Converted amounts (≈) assume the structure as drawn.

Legend:
[1] = Stabilization of FAM/TAMRA-labeled AT-rich DNA duplex (unknown origin) assessed as change in melting temperature at 5 uM by FRET-based assay
Summary of the method: (§1)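 FRET melting of a FAM/TAMRA-labelled AT-rich oligonucleotide, 400 nM working solution in 50 mM potassium, 50 mM cacodylate, pH 7.4. DNA was annealed at 85 °C for 6 min, then held at 25 °C for 5 h, and mixed 1:1 with sample. Fluorescence was read every 0.5 °C from 30 to 100 °C, with a 30 s hold per step. ΔTm is measured against the blank, in triplicate.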

[2] = Stabilization of FAM/TAMRA-labeled AT-rich DNA duplex (unknown origin) assessed as change in melting temperature at 1 uM by FRET-based assay; summary of the method: as §1
[3] = tested on: Pseudomonas aeruginosa; assay: Antibacterial activity against Pseudomonas aeruginosa PAO1 after 20 hrs in the presence of PMBN by broth microdilution method; type: functional; details: PAO1, 20 h
Summary of the method: (§2)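 Broth microdilution in Tryptic Soy Broth, done in triplicate. Growth was read as OD600 after 20 h. MIC is the lowest drug concentration giving OD600 below 0.1.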

[4] = tested on: Acinetobacter baumannii; assay: Antibacterial activity against Acinetobacter baumannii AYE after 20 hrs in the presence of Pa-beta-N and magnesium ions by broth microdilution method; type: functional; summary of the method: as §2
[5] = tested on: Acinetobacter baumannii; assay: Antibacterial activity against Acinetobacter baumannii ATCC 17978 after 20 hrs in the presence of PMBN by broth microdilution method; type: functional; details: ATCC 17978, 20 h; summary of the method: as §2
[6] = tested on: Pseudomonas aeruginosa; assay: Ratio of MIC for Pseudomonas aeruginosa NCTC 13437 in absence of Pa-beta-N to MIC for Pseudomonas aeruginosa NCTC 13437 in presence of Pa-beta-N; type: functional
Summary of the method: (§3)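 Both MICs were by TSB broth microdilution, with an OD600 <0.1 cutoff at 20 h.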

[7] = tested on: Pseudomonas aeruginosa; assay: Antibacterial activity against Pseudomonas aeruginosa NCTC 13437 after 20 hrs in the presence of PMBN by broth microdilution method; type: functional; details: NCTC 13437, 20 h; summary of the method: as §2
[8] = tested on: Klebsiella pneumoniae; assay: Ratio of MIC for Klebsiella pneumoniae NCTC 13368 in absence of Pa-beta-N to MIC for Klebsiella pneumoniae NCTC 13368 in presence of Pa-beta-N; type: functional; summary of the method: as §3
[9] = tested on: Pseudomonas aeruginosa; assay: Antibacterial activity against Pseudomonas aeruginosa NCTC 13437 after 20 hrs by broth microdilution method; type: functional; details: NCTC 13437, 20 h; summary of the method: as §2
[10] = Cytotoxicity against human HeLa cells assessed as cell viability at 25 uM after 24 hrs by MTT assay; type: cell-based; details: read-out: Activity
Summary of the method: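 HeLa cells, 10000 per well, were grown at 37 °C in 5% CO2 and allowed to settle for 24 h. Compound was then added in triplicate for 24 h of continuous exposure. Viability was read by MTT colorimetry, with absorbance at 570 nm.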

[11] = tested on: Acinetobacter baumannii; assay: Ratio of MIC for Acinetobacter baumannii ATCC 17978 in absence of PMBN to MIC for Acinetobacter baumannii ATCC 17978 in presence of PMBN; type: functional
Summary of the method: (§4)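 Fold change: MIC without divided by MIC with 30 μg/mL PMBN. Both MICs were by TSB broth microdilution, with an OD600 <0.1 cutoff at 20 h.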

[12] = tested on: Staphylococcus aureus; assay: Bactericidal activity against methicillin-resistant Staphylococcus aureus EMRSA-15 assessed as time required to kill bacteria by >6 log10CFU/ml at 4 times MIC by Miles Misra dilution method; type: functional
Summary of the method: (§5)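 Flasks of TSB inoculated at ~10^6 cfu/mL, compound added at 4 × MIC, shaken at 200 rpm and 37 °C. Samples taken at 1, 2, 4, 6 and 24 h and plated by Miles Misra dilution for CFU/mL. Bactericidal means a loss of >3 log CFU/mL. Three independent repeats, error bars SD.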

[13] = tested on: Klebsiella pneumoniae; assay: Antibacterial activity against Klebsiella pneumoniae NCTC 13368 after 20 hrs in the presence of Pa-beta-N and magnesium ions by broth microdilution method; type: functional; details: NCTC 13368, 20 h; summary of the method: as §2
[14] = tested on: Acinetobacter baumannii; assay: Ratio of MIC for Acinetobacter baumannii ATCC 17978 in absence of Pa-beta-N to MIC for Acinetobacter baumannii ATCC 17978 in presence of Pa-beta-N; type: functional; summary of the method: as §3
[15] = tested on: Enterococcus faecium; assay: Antibacterial activity against vancomycin-resistant Enterococcus faecium NCTC 12204 after 20 hrs by broth microdilution method; type: functional; details: NCTC 12204, 20 h
Summary of the method: (§6)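 Broth microdilution in Tryptic Soy Broth; growth read as OD600 after 20 h. MIC taken as the lowest drug concentration giving OD600 below 0.1. Run in triplicate.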

[16] = tested on: Klebsiella pneumoniae; assay: Ratio of MIC for Klebsiella pneumoniae NCTC 13368 in absence of PMBN to MIC for Klebsiella pneumoniae NCTC 13368 in presence of PMBN; type: functional; summary of the method: as §4
[17] = tested on: Staphylococcus aureus; assay: Antibacterial activity against methicillin-sensitive Staphylococcus aureus ATCC 9144 after 20 hrs by broth microdilution method; type: functional; details: ATCC 9144, 20 h; summary of the method: as §2
[18] = tested on: Pseudomonas aeruginosa; assay: Antibacterial activity against Pseudomonas aeruginosa PAO1 after 20 hrs in the presence of Pa-beta-N and magnesium ions by broth microdilution method; type: functional; details: PAO1, 20 h; summary of the method: as §2
[19] = tested on: Klebsiella pneumoniae; assay: Ratio of MIC for Klebsiella pneumoniae M6 in absence of PMBN to MIC for Klebsiella pneumoniae M6 in presence of PMBN; type: functional; summary of the method: as §4
[20] = tested on: Pseudomonas aeruginosa; assay: Antibacterial activity against Pseudomonas aeruginosa NCTC 13437 after 20 hrs in the presence of Pa-beta-N and magnesium ions by broth microdilution method; type: functional; details: NCTC 13437, 20 h; summary of the method: as §2
[21] = tested on: Enterococcus faecalis; assay: Antibacterial activity against vancomycin-resistant Enterococcus faecalis NCTC 12201 after 20 hrs by broth microdilution method; type: functional; details: NCTC 12201, 20 h; summary of the method: as §6
[22] = tested on: Klebsiella pneumoniae; assay: Antibacterial activity against Klebsiella pneumoniae NCTC 13368 after 20 hrs in the presence of PMBN by broth microdilution method; type: functional; details: NCTC 13368, 20 h; summary of the method: as §2
[23] = tested on: Staphylococcus aureus; assay: Antibacterial activity against methicillin-resistant Staphylococcus aureus MRSA252 after 20 hrs by broth microdilution method; type: functional; details: MRSA252, 20 h; summary of the method: as §6
[24] = tested on: Klebsiella pneumoniae; assay: Antibacterial activity against Klebsiella pneumoniae M6 after 20 hrs in the presence of PMBN by broth microdilution method; type: functional; details: M6, 20 h; summary of the method: as §2
[25] = tested on: Acinetobacter baumannii; assay: Antibacterial activity against Acinetobacter baumannii AYE after 20 hrs in the presence of PMBN by broth microdilution method; type: functional; summary of the method: as §2
[26] = tested on: Acinetobacter baumannii; assay: Antibacterial activity against Acinetobacter baumannii ATCC 17978 after 20 hrs in the presence of Pa-beta-N and magnesium ions by broth microdilution method; type: functional; details: ATCC 17978, 20 h; summary of the method: as §2
[27] = tested on: Enterococcus faecalis; assay: Bactericidal activity against vancomycin-resistant Enterococcus faecalis NCTC 12201 assessed as time required to kill bacteria by >6 log10CFU/ml at 4 times MIC by Miles Misra dilution method; type: functional; summary of the method: as §5
[28] = tested on: Acinetobacter baumannii; assay: Antibacterial activity against Acinetobacter baumannii AYE after 20 hrs by broth microdilution method; type: functional; summary of the method: as §2
[29] = tested on: Enterococcus faecalis; assay: Antibacterial activity against vancomycin-sensitive Enterococcus faecalis NCTC 775 after 20 hrs by broth microdilution method; type: functional; details: NCTC 775, 20 h; summary of the method: as §2
[30] = tested on: Acinetobacter baumannii; assay: Ratio of MIC for Acinetobacter baumannii AYE in absence of Pa-beta-N to MIC for Acinetobacter baumannii AYE in presence of Pa-beta-N; type: functional; summary of the method: as §3
[31] = tested on: Klebsiella pneumoniae; assay: Antibacterial activity against Klebsiella pneumoniae NCTC 13368 after 20 hrs by broth microdilution method; type: functional; details: NCTC 13368, 20 h; summary of the method: as §2
[32] = tested on: Klebsiella pneumoniae; assay: Ratio of MIC for Klebsiella pneumoniae M6 in absence of Pa-beta-N to MIC for Klebsiella pneumoniae M6 in presence of Pa-beta-N; type: functional; summary of the method: as §3
[33] = tested on: Pseudomonas aeruginosa; assay: Ratio of MIC for Pseudomonas aeruginosa NCTC 13437 in absence of PMBN to MIC for Pseudomonas aeruginosa NCTC 13437 in presence of PMBN; type: functional; summary of the method: as §4
[34] = tested on: Klebsiella pneumoniae; assay: Antibacterial activity against Klebsiella pneumoniae M6 after 20 hrs in the presence of Pa-beta-N and magnesium ions by broth microdilution method; type: functional; details: M6, 20 h; summary of the method: as §2
[35] = tested on: Staphylococcus aureus; assay: Antibacterial activity against methicillin-resistant Staphylococcus aureus EMRSA-15 after 20 hrs by broth microdilution method; type: functional; details: EMRSA-15, 20 h; summary of the method: as §6
[36] = tested on: Klebsiella pneumoniae; assay: Antibacterial activity against Klebsiella pneumoniae M6 after 20 hrs by broth microdilution method; type: functional; details: M6, 20 h; summary of the method: as §2
[37] = tested on: Acinetobacter baumannii; assay: Ratio of MIC for Acinetobacter baumannii AYE in absence of PMBN to MIC for Acinetobacter baumannii AYE in presence of PMBN; type: functional; summary of the method: as §4
[38] = tested on: Staphylococcus aureus; assay: Inhibition of Staphylococcus aureus DNA gyrase assessed as reduction in pNO1 supercoiling at 0.5 ug/mL by fluorescent dye-based assay
Summary of the method: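 Supercoiling plate assay run per the kit instructions. S. aureus gyrase was incubated with compound and plasmid pNO1. Negatively supercoiled plasmid was captured by a triplex-forming oligonucleotide, stained with a fluorescent dye and read by fluorescence (excitation 485 nm). Percent inhibition was reported.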

[39] = tested on: Acinetobacter baumannii; assay: Antibacterial activity against Acinetobacter baumannii ATCC 17978 after 20 hrs by broth microdilution method; type: functional; details: ATCC 17978, 20 h; summary of the method: as §2
[40] = tested on: Pseudomonas aeruginosa; assay: Antibacterial activity against Pseudomonas aeruginosa PAO1 after 20 hrs by broth microdilution method; type: functional; details: PAO1, 20 h; summary of the method: as §2
[41] = tested on: Pseudomonas aeruginosa; assay: Ratio of MIC for Pseudomonas aeruginosa PAO1 in absence of PMBN to MIC for Pseudomonas aeruginosa PAO1 in presence of PMBN; type: functional; summary of the method: as §4

## Cn1cc(NC(=O)c2cc(NC(=O)CN=C(N)N)cn2C)cc1C(=O)NCCC(=N)N [NETROPSIN]
[1]
  deltaTm: 22.2 °C
[2]
  deltaTm: 16.5 °C

## Cc1nc2ccc(C(=O)Nc3cccc(-c4ccc(-n5c(C)nc6cc(C(=O)NCCCN(C)C)ccc65)nc4)c3)cc2[nH]1
[3]
  MIC: 4 µg/mL
[4]
  MIC: 8 µg/mL
[5]
  MIC: 8 µg/mL
[6]
  Ratio: 2 - 4
[7]
  MIC: 4 µg/mL
[8]
  Ratio: 2 - 4
[9]
  MIC: > 32 µg/mL
[10]
  viability at 24 h, 25 µM: > 98%
[11]
  Ratio: 2
[12]
  Time: 2 h
[13]
  MIC: 32 µg/mL
[14]
  Ratio: 2 - 4
[15]
  MIC: 0.5 µg/mL (≈ 0.852 µM)
[16]
  Ratio: 4
[17]
  MIC: 0.25 µg/mL (≈ 0.426 µM)
[18]
  MIC: > 32 µg/mL
[19]
  Ratio: 4
[20]
  MIC: 16 to 32 µg/mL
[21]
  MIC: 0.25 µg/mL (≈ 0.426 µM)
[22]
  MIC: 16 µg/mL
[23]
  MIC: 2 µg/mL (≈ 3.41 µM)
[24]
  MIC: 8 µg/mL
[25]
  MIC: 8 µg/mL
[26]
  MIC: 8 µg/mL
[27]
  Time: 2 h
[28]
  MIC: 16 µg/mL (≈ 27.3 µM)
[29]
  MIC: 0.5 µg/mL (≈ 0.852 µM)
[30]
  Ratio: 2 - 4
[31]
  MIC: > 32 µg/mL
[32]
  Ratio: >=4
[33]
  Ratio: >16
[34]
  MIC: 8 µg/mL
[35]
  MIC: 0.5 µg/mL (≈ 0.852 µM)
[36]
  MIC: 32 µg/mL (≈ 54.5 µM)
[37]
  Ratio: 2
[38]
  inhibition: 65.2%
[1]
  deltaTm: 2.1 °C
[39]
  MIC: 16 µg/mL (≈ 27.3 µM)
[2]
  deltaTm: 0.4 °C
[40]
  MIC: > 32 µg/mL
[41]
  Ratio: >16
